Screening data (PubChem BioAssay)
MBD2 DNA inh: blocks human MBD2 binding to methylated DNA | Q9UBB5 | TR-FRET, MBD2 binding to methylated oligonucleotide | inhibition, % at 4.4 µM | 0.31% of 370,000 active; in the data active = inhibition above about 13%
ARFGAP1 inh: inhibitors of rat ARFGAP1 | Q62848 | Arfgap1-stimulated ARF1 GTP hydrolysis, GDP FP detection | inhibition, % at 16.5 µM | 0.26% of 360,000 active;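 active = inhibition above a per-plate limit, mean inhibition of low control wells plus 3 SD, cut at about 25% in these data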
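Replicates: Single well per compound | Assay system: Truncated rat Arfgap1 GAP domain | Control set: No-Arfgap1 wells (100%) versus DMSO full-reaction wells (0%) | Times: Enzyme reaction 120 min at 25 °C after 20 min preincubation | Reagent: Human ARF1(Δ1-17)-GTP substrate | Measured by: Tracer-displacement fluorescence polarization with EDTA stop, 620/688 nm | Measure: Percent inhibition of Arfgap1-stimulated GTP hydrolysis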
LEDGF integ inh: blocks HIV-1 LEDGF/p75-dependent DNA integration | TR-FRET IN-LEDGF/p75 DNA integration, Eu/Cy5 | inhibition, % at 3.7 µM | 0.64% of 370,000 active;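 active = inhibition above the screen-wide mean plus 3 SD, cut at about 13% in these data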;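 note: signal is the Cy5 over europium emission ratio at 671 and 618 nm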
TDP2 absorb: blocks human TDP2 phosphodiesterase activity; O95551; recombinant TDP2, T5PNP hydrolysis, p-nitrophenol absorbance 415 nm; inhibition, % at 12.8 µM; 0.34% of 370,000 active;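 active = inhibition above the mean of all tested compounds plus 3 SD, set per campaign, cut at about 25% in these data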
Target sequence (O95551 whole entry, looked up): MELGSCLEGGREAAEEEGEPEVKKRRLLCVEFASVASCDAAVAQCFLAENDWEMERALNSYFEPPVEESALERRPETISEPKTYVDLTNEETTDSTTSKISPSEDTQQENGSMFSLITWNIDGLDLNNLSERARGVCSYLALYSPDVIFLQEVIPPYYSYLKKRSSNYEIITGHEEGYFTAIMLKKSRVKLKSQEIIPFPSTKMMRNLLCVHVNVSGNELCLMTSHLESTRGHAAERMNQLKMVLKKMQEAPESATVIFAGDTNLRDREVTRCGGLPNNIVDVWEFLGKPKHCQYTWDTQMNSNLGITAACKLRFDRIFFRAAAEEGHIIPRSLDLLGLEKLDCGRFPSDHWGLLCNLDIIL
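Read-out basis: percent inhibition. System: recombinant human TDP2. Buffer or medium: Mg2+-containing Tris-HCl buffer, pH 7.5. Repeats: single replicate. Timing: reaction 2 h, 37 °C. Benchmarks: high control without enzyme, low control DMSO plus TDP2. Probe or stimulus: 5 mM T5PNP. Doses: 12.8 µM only. Measured by: epi absorbance of p-nitrophenol freed from T5PNP by hydrolysis.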
UHRF1 binding: human UHRF1 methylated DNA binding inhibitors; Q96T88; UHRF1 binding to methylated oligo, TR-FRET; inhibition, % at 4.4 µM; 0.75% of 370,000 active; in the data active = inhibition above about 21%;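 note: UHRF1 SRA domain binding a hemimethylated CpG hairpin DNA probe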
ASAP1 GAP inh: inhibitors of human ASAP1 ArfGAP activity | inhibition, % at 16.5 µM | Q9ULH1 | 0.19% of 360,000 active | ASAP1-stimulated ARF1 GTP hydrolysis, GDP FP detection
Target sequence (Q9ULH1 325-724 limits assumed): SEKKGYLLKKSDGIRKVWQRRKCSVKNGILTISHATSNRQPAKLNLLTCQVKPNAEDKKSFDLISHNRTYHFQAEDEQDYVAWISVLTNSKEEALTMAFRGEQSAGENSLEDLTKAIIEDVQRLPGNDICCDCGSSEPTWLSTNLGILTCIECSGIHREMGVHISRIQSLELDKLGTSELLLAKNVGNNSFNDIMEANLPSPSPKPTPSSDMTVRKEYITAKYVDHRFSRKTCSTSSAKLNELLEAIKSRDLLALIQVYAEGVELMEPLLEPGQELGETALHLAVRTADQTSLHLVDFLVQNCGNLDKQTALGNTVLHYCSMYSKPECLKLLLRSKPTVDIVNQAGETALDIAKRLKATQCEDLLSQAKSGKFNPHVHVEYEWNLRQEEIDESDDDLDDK
UHRF1 ctr MBD2: counter-screen for MBD2 inhibitors: human UHRF1 methylated DNA binding inhibitors; shares compounds with MBD2 DNA inh; UHRF1 binding to methylated oligonucleotide, TR-FRET; inhibition, % at 4.4 µM; AID 720530; 25% of 1,000 active; in the data active = inhibition above about 21%;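 note: UHRF1 SRA domain binding a labeled hemimethylated CpG hairpin DNA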
MBD2 DBD conf: confirmation of human MBD2-DBD methylated oligonucleotide binding inhibitors; TR-FRET MBD2-DBD binding to methylated oligonucleotide; shares compounds with MBD2 DNA inh; 26% of 1,000 active; inhibition, % at 4.4 µM; in the data active = inhibition above about 14%
TDP2 confirm: confirmation of human TDP2 inhibitors. shares compounds with TDP2 absorb. recombinant human TDP2, absorbance read-out. inhibition, % at 12.8 µM. 22% of 1,100 active. AID 743263
IN multimer act: HIV-1 integrase multimerization activation, counter-screen. shares compounds with LEDGF integ inh. TR-FRET HIV-1 integrase multimerization, biochemical. activation, % at 7.7 µM. 17% of 2,000 active; in the data active = activation above about 8.9%
TRFRET interf: optically interferes with TR-FRET readout in LEDGF counter-screen; shares compounds with LEDGF integ inh; TR-FRET optical interference counterscreen, HIV-1 IN multimerization; inhibition, % at 7.7 µM; 2,000 tested, under 10 active;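 active = inhibition above the mean over all tested compounds plus 3 SD, which no compound reached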
LEDGF integ conf: confirmation of HIV-1 LEDGF/p75-dependent integration inhibitors. TR-FRET LEDGF/p75-dependent HIV-1 integration, biochemical. 36% of 2,000 active. AID 1053136. inhibition, % at 3.7 µM. shares compounds with LEDGF integ inh; in the data active = inhibition above about 14%
Each line names hits and unclear results; the compound was inactive in the other large screens (follow-up assays come after a bar, where shown). Sampled rows, rich in hits. Any-hit rate of the full collection: about 2%. Cut-off read from the data, not from the text of the source, unless noted: active = inhibition above about 25%; inactive = the rest.

CC(C)C#Cc1ccc2c(c1)O[C@@H](CN(C)C(=O)c1cnccn1)[C@@H](C)CN([C@@H](C)CO)S2(=O)=O	none
O=C(NN=Cc1ccc(O)cc1)C(=O)NN=Cc1ccc(O)cc1	none
CCCCNC(=O)C[C@H]1C[C@@]2(C(=O)OCC)CCCC3=C2N(CCC3)C1=O	none (no result: ARFGAP1 inh, ASAP1 GAP inh)
COc1cc(C)c2c(c1C=O)Oc1c(c(C)c(O)c3c1C(O)OC3=O)OC2=O (centres undefined)	MBD2 DNA inh 31, LEDGF integ inh 90, UHRF1 binding 65 | UHRF1 ctr MBD2 24 | MBD2 DBD conf inactive | IN multimer act inactive | TRFRET interf inactive | LEDGF integ conf 92
CCCCn1nnnc1C1(C)CCC(=O)N1CCCn1ccnc1 (centres undefined)	MBD2 DNA inh 14, LEDGF integ inh 16 | UHRF1 ctr MBD2 inactive | MBD2 DBD conf 16 | IN multimer act inactive | TRFRET interf inactive | LEDGF integ conf inactive
Oc1ccc(/C=N/NC(=S)Nc2cccnc2)c(O)c1O	MBD2 DNA inh 30, LEDGF integ inh 84, TDP2 absorb 35, UHRF1 binding 64 | UHRF1 ctr MBD2 inactive | MBD2 DBD conf inactive | TDP2 confirm inactive | IN multimer act 30 | TRFRET interf inactive | LEDGF integ conf 84
O=C(COC(=O)/C=C/c1ccco1)Nc1ncc(C(F)(F)F)cc1Cl	MBD2 DNA inh 14, LEDGF integ inh 31, UHRF1 binding 55 | UHRF1 ctr MBD2 27 | MBD2 DBD conf inactive | IN multimer act inactive | TRFRET interf inactive | LEDGF integ conf 14
Cc1ccc(S(=O)(=O)Oc2ccccc2[N+](=O)[O-])cc1	MBD2 DNA inh 14, LEDGF integ inh 35 | UHRF1 ctr MBD2 inactive | MBD2 DBD conf inactive | IN multimer act inactive | TRFRET interf inactive | LEDGF integ conf inactive
O=C(O)c1ccccc1O	none
COc1ccc(CN2CCC(CNC(=O)Nc3ccccc3)CC2)cc1	none (no result: ARFGAP1 inh, ASAP1 GAP inh)
O=C1CC(c2ccc(O)c(O)c2)Oc2c1ccc(O)c2O (centres undefined)	MBD2 DNA inh 35, LEDGF integ inh 93, UHRF1 binding 64 | UHRF1 ctr MBD2 27 | MBD2 DBD conf inactive | IN multimer act 57 | TRFRET interf inactive | LEDGF integ conf 91
O=C(O)c1ccc2nc(-c3ccco3)c(-c3ccco3)nc2c1	MBD2 DNA inh 69, LEDGF integ inh 86, TDP2 absorb 34, UHRF1 binding 93 | UHRF1 ctr MBD2 73 | MBD2 DBD conf 23 | TDP2 confirm inactive | IN multimer act 73 | TRFRET interf inactive | LEDGF integ conf 76
O=S(=O)(c1ccc2nc(-c3ccco3)c(-c3ccco3)nc2c1)N1CCOCC1	MBD2 DNA inh 14, LEDGF integ inh 67, UHRF1 binding 30 | UHRF1 ctr MBD2 inactive | MBD2 DBD conf inactive | IN multimer act inactive | TRFRET interf inactive | LEDGF integ conf 45
O=C1CCCC2=C1C(c1ccco1)Nc1ccc3ccccc3c12 (centres undefined)	MBD2 DNA inh 22, LEDGF integ inh 33, UHRF1 binding 50 | UHRF1 ctr MBD2 48 | MBD2 DBD conf 21 | IN multimer act inactive | TRFRET interf inactive | LEDGF integ conf 53
CN(C)C=Nc1ncc2c3ccccc3n(CCN(C)C)c2c1C#N	none
O=[N+]([O-])c1cccc(I)c1	MBD2 DNA inh 59, LEDGF integ inh 65, UHRF1 binding 88 | UHRF1 ctr MBD2 inactive | MBD2 DBD conf inactive | IN multimer act inactive | TRFRET interf inactive | LEDGF integ conf inactive
Cc1ccc(C)n1/N=C1/NC(=O)CS1	MBD2 DNA inh 39, LEDGF integ inh 58, UHRF1 binding 76 | UHRF1 ctr MBD2 48 | MBD2 DBD conf 17 | IN multimer act inactive | TRFRET interf inactive | LEDGF integ conf 66
COc1cccc(-n2c(SCC(=O)NCCc3ccccc3)nnc2-c2ccoc2C)c1	MBD2 DNA inh 17, LEDGF integ inh 14, UHRF1 binding 28 | UHRF1 ctr MBD2 inactive | MBD2 DBD conf inactive | IN multimer act inactive | TRFRET interf inactive | LEDGF integ conf inactive
CCc1ccc(Oc2c(Cl)cnn(-c3ccc(C)cc3)c2=O)cc1	none (no result: ARFGAP1 inh, ASAP1 GAP inh)
Cc1c(Br)c(O)c(Br)c2sc(=O)oc12	MBD2 DNA inh 16, LEDGF integ inh 55, TDP2 absorb 42, UHRF1 binding 33 | UHRF1 ctr MBD2 inactive | MBD2 DBD conf inactive | TDP2 confirm inactive | IN multimer act inactive | TRFRET interf inactive | LEDGF integ conf 14
CSc1ccc(CCNC(=O)CCc2nnc3ccc(N4CCCC4)nn23)cc1	none
O=c1oc2c(-c3ccc([N+](=O)[O-])cc3)cc(O)cc2s1	MBD2 DNA inh 21, LEDGF integ inh 25, UHRF1 binding 30 | UHRF1 ctr MBD2 inactive | MBD2 DBD conf inactive | IN multimer act inactive | TRFRET interf inactive | LEDGF integ conf inactive
O=[N+]([O-])c1ccc(NC(=S)NCc2ccncc2)cc1	none
C[C@@H](NC(=O)C[C@@H]1C[C@@H]2c3cc(NS(=O)(=O)c4ccc(F)cc4)ccc3O[C@@H]2[C@@H](CO)O1)c1ccccc1	none
COc1cc(OC)cc(-c2sc3ccc(OC)cc3c2C#CCCO)c1	none
O=C(CSc1nnc(-c2ccccn2)n1-c1ccccc1)c1ccc(F)cc1	none (no result: ARFGAP1 inh, ASAP1 GAP inh)
COC(=O)C1CCCN(C(=O)C2CCN(S(=O)(=O)c3ccccc3[N+](=O)[O-])CC2)C1 (centres undefined)	none (no result: ARFGAP1 inh, ASAP1 GAP inh)
COc1ccc(-n2c(SCC(=O)NNC(=S)Nc3ccc(C)cc3)nnc2-c2ccccc2)cc1	none (no result: ARFGAP1 inh, ASAP1 GAP inh)
Cc1cc(C)c(OCCCCN(C)C)c(Br)c1	none
